Screens deposited in PubChem by Johns Hopkins Ion Channel Center.
KCNQ1 block: human KCNQ1 channel inhibition; P51787; CHO-K1 KCNQ1, FluxOR thallium flux fluorescence; active compounds read high; B-score at 10 µM; 310,000 tested, 1.3% active;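 active means compounds whose thallium flux B-score, printed positive for inhibition, exceeds three library SD while starting fluorescence stays within three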;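 further: channel opened by potassium depolarization with thallium stimulus after 20 min compound exposure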
Target sequence (P51787 whole entry, looked up): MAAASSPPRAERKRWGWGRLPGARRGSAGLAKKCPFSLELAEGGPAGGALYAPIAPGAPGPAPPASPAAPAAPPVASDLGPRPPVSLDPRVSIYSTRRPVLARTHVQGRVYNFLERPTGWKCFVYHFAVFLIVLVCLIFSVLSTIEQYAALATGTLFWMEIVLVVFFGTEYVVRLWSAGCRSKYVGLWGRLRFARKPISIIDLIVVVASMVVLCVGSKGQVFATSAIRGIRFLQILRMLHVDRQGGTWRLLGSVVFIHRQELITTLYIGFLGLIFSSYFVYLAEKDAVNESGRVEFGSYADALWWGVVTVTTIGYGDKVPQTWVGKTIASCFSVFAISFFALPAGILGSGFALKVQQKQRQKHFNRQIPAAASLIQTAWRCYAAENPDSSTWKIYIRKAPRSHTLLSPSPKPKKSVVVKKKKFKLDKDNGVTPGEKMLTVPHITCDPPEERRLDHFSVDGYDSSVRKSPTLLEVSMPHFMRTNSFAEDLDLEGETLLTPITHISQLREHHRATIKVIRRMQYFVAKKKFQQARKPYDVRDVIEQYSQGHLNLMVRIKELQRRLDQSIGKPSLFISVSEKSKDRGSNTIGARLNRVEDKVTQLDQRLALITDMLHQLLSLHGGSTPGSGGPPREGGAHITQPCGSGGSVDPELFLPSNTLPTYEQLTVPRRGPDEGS
Kir21 inh: blocks the mouse Kir2.1 inward-rectifier potassium channel | B-score at 10 µM | HEK293-Kir2.1, FluxOR thallium flux fluorescence; active compounds read low | 310,000 tested, 0.85% active;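 active means fluorescence ratio B-score at or below minus 3 SD of library scores, with starting-brightness B-score within 2 SD, cut at about -4.2 in these data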;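 further: channel flux triggered by added potassium and thallium sulfate stimulus; B-score of peak minus minimum fluorescence over baseline after thallium stimulus; more negative B-score means stronger Kir2.1 block with less thallium influx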
hERG rescue: compounds protecting human hERG from proarrhythmic drug block; Q12809; CHO-hERG, FluxOR thallium flux, dofetilide IC70 present; activation (rescue from dofetilide block), less the hit threshold, % at 10 µM; 310,000 tested, 0.51% active;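 active means activation above the mean of controls blocked by dofetilide plus 5 SD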;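 further: thallium influx through hERG after potassium depolarization seen as dye fluorescence rise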
KCNK9 block: inhibitors of human KCNK9 two-pore domain potassium channel; Q9NPC2; HEK293 KCNK9, FluxOR thallium flux fluorescence; active compounds read low; B-score at 10 µM; 310,000 tested, 1.2% active; AID 488922;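 active means ratio B-score over 3 SD below the library mean, with starting fluorescence within 5 SD of its mean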;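 further: negative B-score means less thallium flux so channel inhibition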
KCNQ1 act: potentiators or activators of human KCNQ1 potassium channel; P51787; CHO-K1 KCNQ1, thallium flux FluxOR fluorescence; active compounds read high; B-score at 10 µM; 310,000 tested, 0.35% active;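 active means fluorescence ratio B-score, a plate-corrected score, at least three library SD, with initial intensity B-score within 5 SD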
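assay system = KCNQ1-transfected CHO-K1 cells | medium = assay buffer with matched DMSO | probe or stimulus = depolarizing K+/Tl+ stimulus, K2SO4 and Tl2SO4 each 12.5 mM in 5x stock | dosing = single dose | incubation = dye 90 min, compound 20 min, room temperature | detection = kinetic FluxOR fluorescence, 10 s baseline plus 110 s post-stimulus | evaluation = ratio B score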
KCNK3 block: human KCNK3 channel inhibition, primary screen; O14649; CHO-KCNK3 thallium flux, FluxOR fluorescence; active compounds read low; B-score at 10 µM; 340,000 tested, 0.84% active; AID 602410;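 active means B-score under library mean minus 4 SD, starting fluorescence ratio at most library mean plus 5 SD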;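 further: more negative B-score means stronger inhibition of thallium flux through KCNK3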
KCNK9 block conf: confirmation of human KCNK9 potassium channel inhibitors. shares compounds with KCNK9 block. HEK293 KCNK9 cells, FluxOR thallium flux fluorescence. AID 492992. inhibition, % at 10 µM. 4,900 tested, 43% active;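 active means thallium signal inhibited by more than 5 SD of the compound-free buffer control wells, on both duplicate plates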;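 further: 0% = assay buffer control wells without compound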
Kir21 sel: mouse Kir2.1 off-target activity of KCNK9 modulators; 4,900 tested, 4% active; shares compounds with KCNK9 block; inhibition, % at 10 µM; Kir2.1 cells, FluxOR thallium flux fluorescence;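 active means thallium signal drop more than 5 SD beyond the mean of the no-compound control wells, seen in both duplicate plates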;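 further: signal is fluorescence rise after thallium addition divided by baseline fluorescence; plate controls were assay buffer only for no effect and full block by chlorpromazine control for full effect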
HEK293 Tl ctr: second check of KCNK9 modulator effects in non-induced HEK293 cells | shares compounds with KCNK9 block | FluxOR thallium flux | 4,900 tested, 40% active | AID 492997 | inhibition, % at 10 µM;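 active means thallium signal drop beyond 5 SD of the untreated control mean, on both duplicate plates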;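 further: plate controls were buffer only IC0 wells for no effect and SID17386958 at its maximal inhibitory level for full effect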
Active calls of the source: *; i = inactive; x = no result shown. A selection: hits, their analogues and other compounds. The true share with any hit is near 3.7%.

SMILES | KCNQ1 block | Kir21 inh | hERG rescue | KCNK9 block | KCNQ1 act | KCNK3 block | KCNK9 block conf | Kir21 sel | HEK293 Tl ctr
COc1ccc(C(=O)C2CCCN(C(=O)c3cccc(N(C)C)c3)C2)cc1OC (stereo unspecified) | i | 0.99 | -6.5 | i | i | i | i | i | i
COc1ccccc1NC(=O)Nc1sccc1-c1nc2ccccc2s1 | i | 0.08 | -5.3 | -12.8* | i | i | 69.5%* | i | 39.5%*
CC(C)OP(=O)(OC(C)C)C(O)c1ccc2c(c1)OCO2 (stereo unspecified) | i | 0.88 | -8.1 | i | i | i | x | x | x
CN1CCN(C(=O)C2=C[C@H](c3ccc(C(F)(F)F)cc3)C[C@H](OCc3ccc(CO)cc3)O2)CC1 | i | -1.05 | -7.7 | i | i | i | x | x | x
CCCN(C(=O)CSc1cc(-c2ccccc2)c2ccc(OC)cc2n1)C1CCS(=O)(=O)C1 (stereo unspecified) | i | -0.05 | -4.6 | -8.38* | i | i | 48.0%* | i | 28.5%*
Cc1ccc(SCc2cc(=O)[nH]c(Nc3nc(C)c4ccccc4n3)n2)cc1 | i | -0.67 | -5.8 | i | i | i | i | i | i
COc1ccc(NC(=O)c2cccc(OC(F)F)c2)cc1Cl | i | -0.43 | -7.5 | i | i | i | x | x | x
O=C(CN1c2cccc3cccc(c23)S1(=O)=O)Nc1ccccc1F | i | 0.98 | -2.8 | i | i | i | x | x | x
CC(OC(=O)Cn1[nH]c(=O)c2ccccc2c1=O)C(=O)Nc1ccc(F)cc1 (stereo unspecified) | i | 0.49 | -13.6 | i | i | i | x | x | x
O=c1[nH]c(NC2CCCCC2)c([N+](=O)[O-])c(=O)[nH]1 | i | -0.58 | -6.0 | i | i | i | x | x | x
CCCCC(=O)NCCc1cc2c(OC)ccc(OC)c2[nH]c1=O | i | -1.1 | -9.5 | i | i | i | i | i | i
CC(C)N(C(=O)c1nn(C)c2c1CSc1ccccc1-2)C1CCCCC1 | 8* | 0.69 | -1.6 | -10.2* | i | i | 34.0%* | i | i
COc1ccccc1C(CC(=O)c1ccccc1)CC(=O)c1ccccc1 | i | 0.18 | -11.2 | -8.63* | i | i | 30.5%* | i | 31.0%*
COC(=O)C1=NN(C(=O)c2cccc(Br)c2)C(O)(c2ccc(Cl)cc2)C1 (stereo unspecified) | i | -0.85 | 59.5* | i | 82* | i | i | i | i
CN(Cc1ccccc1)C1CCCN(C(=O)c2ccc(Cl)s2)C1 (stereo unspecified) | i | -0.14 | -7.7 | i | i | i | i | i | i
COc1cccc(CNc2ccc(N3CCC(C)CC3)cc2)c1OC | i | -2.51 | -2.6 | i | i | i | i | i | i
Cc1ccc(C(C)C)c(OC(=O)/C=C/c2ccccc2)c1 | i | -1.28 | -19.5 | i | i | i | i | i | i
COc1ccc(CC2(C)OC(c3ccccc3)=NN2C(C)=O)cc1 (stereo unspecified) | i | -6.34* | -10.6 | i | i | i | i | i | i
COc1ccc(-c2noc(COc3ccc(C)c(C)c3)n2)cc1OC | i | -0.72 | -14.5 | i | i | i | i | i | i
C=CCSc1nc2sc3c(c2c(=O)n1CC)CCc1ccccc1-3 | i | -0.7 | 0.2 | i | i | i | i | i | i
CCOC(=O)c1c(NC(=O)c2nn(CC)cc2Br)c(C#N)nn1-c1ccccc1 | i | -0.53 | -8.9 | -9.35* | i | i | 30.5%* | i | 33.0%*
CC(=O)OCC1CCCC2=C(C)C(=O)CCC21COC(C)=O (stereo unspecified) | i | 0.04 | -5.4 | i | i | i | x | x | x
COc1cc(NC(=O)COC(=O)CCOc2ccc(C)cc2)cc(OC)c1 | i | -0.06 | -11.6 | i | i | i | x | x | x
CC(C)(C)n1nnnc1C(c1cccs1)N(Cc1ccc(Cl)cc1)CC1CCCO1 (stereo unspecified) | i | -0.02 | -9.4 | -16.5* | i | i | 62.5%* | i | 42.5%*
COc1ccc(-c2nn(-c3ccccc3F)cc2CNCCn2nc(C)cc2C)cc1 | i | -0.98 | -15.6 | i | i | i | i | i | i
SMILES | KCNQ1 block | Kir21 inh | hERG rescue | KCNK9 block | KCNQ1 act | KCNK3 block | KCNK9 block conf | Kir21 sel | HEK293 Tl ctr
CCOC(=O)C(CSCc1ccccc1)NC(=O)OC(C)(C)C (stereo unspecified) | i | -4.31* | -5.7 | i | i | i | i | i | i
CCOC(=O)C1(Cc2ccc(Cl)cc2)CCN(C(=O)CCc2ccncc2)CC1 | i | 0.27 | -8.4 | i | i | i | x | x | x
COc1cccc(N2C(=NC(=O)CCc3ccccc3)SC3CS(=O)(=O)CC32)c1 (stereo unspecified) | i | -0.15 | -8.6 | i | i | i | x | x | x
Cc1cc(=O)n2nc(N3CCCC3C(=O)Nc3cccc(F)c3)sc2n1 (stereo unspecified) | i | 2.05 | -6.2 | i | i | i | x | x | x
COc1ccc(CC2(C)OC(c3ccc(C)cc3)=NN2C(C)=O)cc1 (stereo unspecified) | i | -0.59 | -16.8 | i | i | i | i | i | i
COc1ccccc1NS(=O)(=O)c1ccc(N2CCOCC2)c(N)c1 | x | x | x | x | x | i | x | x | x
Cc1nn(-c2ccccc2)c(Cl)c1/C=C1\SC(=S)N(CCCCCC(=O)O)C1=O | i | -0.64 | -19.5 | i | i | i | i | i | i
COc1ccc(-c2ccc(OC)c([C@H]3[C@H]4C=CC[C@@H](C)[C@@H]4C(=O)N3Cc3ccccc3)c2)cc1OC | i | -0.93 | -14.6 | i | i | i | i | i | i
CSCC[C@H](NC(=O)N1CCn2c1nc1ccccc12)C(=O)NCc1ccc(C)cc1 | i | -0.04 | -6.8 | i | i | i | x | x | x
CCN(CC(=O)Nc1ccccc1C(F)(F)F)C(=O)c1cc(-c2ccccc2)nn1-c1ccccc1 | i | -0.44 | -16.4 | i | i | i | x | x | x
Cc1[nH]c2ccccc2c1CCN(Cc1cccs1)C(=S)Nc1ccccc1 | i | -0.02 | -7.5 | -8.18* | i | i | 33.5%* | i | 31.0%*
C=CCn1nc2ccccc2c1OC | i | 0.44 | -9.6 | i | i | i | x | x | x
O=[N+]([O-])c1ccc(COc2cccc(CNc3ccc(Br)cc3)c2)cc1 | i | 1.2 | -15.8 | -10.2* | i | i | i | i | 37.0%*
CCn1cc(C2=NC(CCSC)CO2)c2ccccc21 (stereo unspecified) | i | -0.35 | -22.2 | i | i | i | i | i | i
